What was measured:
[1] = biological target: Neuraminidase (Influenza A virus (A/Puerto Rico/8/1934(H1N1)), UniProt P03468); assay: Inhibition of Influenza Virus A/PR/8/34 neuraminidase chemiluminescence-based enzyme inhibition assay
Method in brief: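 Chemiluminescent NA assay using NA-Star 1,2-dioxetane sialic acid substrate. Virus culture supernatant was serially 2-fold diluted in NA-Star buffer, and the dilution giving 40:1 signal-to-noise was used. Compound was preincubated with virus for 20 min at 37 C, then substrate (1:500) was added for 30 min at room temperature. Mean of six untreated virus controls set to 100%. IC50 from n = 3 assays, triplicate wells.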

[2] = biological target: T1, Neuraminidase (Influenza A virus, UniProt B4URF0); assay: Inhibition of Influenza Virus A/Potsdam/15/81 (H1N1) neuraminidase
T1 sequence (B4URF0 whole entry): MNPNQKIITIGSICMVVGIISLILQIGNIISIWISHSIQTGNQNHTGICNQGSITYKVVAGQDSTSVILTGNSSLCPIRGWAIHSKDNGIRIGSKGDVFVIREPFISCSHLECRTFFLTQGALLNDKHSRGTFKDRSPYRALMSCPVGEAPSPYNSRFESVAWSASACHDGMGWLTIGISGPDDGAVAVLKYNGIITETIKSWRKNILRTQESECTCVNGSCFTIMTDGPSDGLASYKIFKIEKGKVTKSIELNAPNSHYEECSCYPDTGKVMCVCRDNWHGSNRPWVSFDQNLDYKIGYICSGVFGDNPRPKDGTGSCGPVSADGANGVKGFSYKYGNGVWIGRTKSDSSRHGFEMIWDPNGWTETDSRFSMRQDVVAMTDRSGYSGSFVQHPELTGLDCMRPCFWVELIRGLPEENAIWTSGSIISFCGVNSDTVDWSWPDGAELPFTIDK

[3] = biological target: T1, Neuraminidase; assay: Inhibition of Influenza Virus A/Belzig/2/01 (H1N1) neuraminidase; design: species or system Influenza A virus (A/swine/Belzig/2/2001(H1N1))
Method in brief: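 Swine H1N1 NA assayed by NA-Star chemiluminescence. Compound was mixed with the diluted virus supernatant (dilution giving 40:1 signal-to-noise) for 20 min at 37 C, then substrate (1:500) was added for 30 min at room temperature. Activity relative to six untreated virus controls; IC50 from one assay, each concentration in triplicate.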

[4] = biological target: T1, Neuraminidase; assay: Inhibition of Influenza Virus A/Horneburg/IDT7489/08 (H1N1) neuraminidase
Method in brief: (§1)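 Swine H1N1 isolate NA measured by NA-Star chemiluminescence. The virus supernatant dilution giving 40:1 signal-to-noise was incubated with compound for 20 min at 37 C, then dioxetane sialic acid substrate (1:500) was added for 30 min at room temperature. Six untreated virus controls set to 100%. IC50 from n ≥ 4 assays, triplicate wells.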

[5] = biological target: T1, Neuraminidase; assay: Inhibition of Influenza Virus A/Brest/IDT7490/08 (H1N1) neuraminidase; method in brief: as §1
[6] = tested on: Influenza A virus; assay: Antiviral activity against Influenza A virus (A/Puerto Rico/8/34(H1N1)) in MDCK cells assessed as reduction in plaque number by plaque reduction assay; details: A/Puerto Rico/8/1934(H1N1)
[7] = Cytotoxicity against MDCK cells; assay type: cell-based, Canis lupus familiaris; details: dog
Method in brief: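 Confluent 3-day-old MDCK monolayers in EMEM with 10% FBS were exposed to serial 2-fold dilutions (triplicate) for 72 h at 37 °C, 5% CO2. Cells were fixed and stained with crystal violet-formalin, dye was extracted, and OD was read at 550/630 nm. Viability is given relative to six mock-treated controls. CC50 comes from the mean dose-response curve of two independent assays.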

Neuraminidase (Influenza A virus (A/Puerto Rico/8/1934(H1N1)), UniProt P03468), sequence (P03468 whole entry): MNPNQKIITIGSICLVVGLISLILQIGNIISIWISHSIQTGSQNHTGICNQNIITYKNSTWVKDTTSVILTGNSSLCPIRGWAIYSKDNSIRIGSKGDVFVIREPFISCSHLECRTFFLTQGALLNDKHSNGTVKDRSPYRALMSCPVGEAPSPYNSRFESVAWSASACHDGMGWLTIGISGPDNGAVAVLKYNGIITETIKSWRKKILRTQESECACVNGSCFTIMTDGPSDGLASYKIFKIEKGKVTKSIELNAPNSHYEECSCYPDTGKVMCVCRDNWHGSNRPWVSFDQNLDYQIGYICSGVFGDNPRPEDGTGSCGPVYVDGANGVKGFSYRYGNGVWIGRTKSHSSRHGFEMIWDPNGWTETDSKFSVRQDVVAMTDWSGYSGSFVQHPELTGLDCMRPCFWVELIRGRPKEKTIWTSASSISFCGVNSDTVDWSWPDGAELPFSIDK

| Structure (SMILES) | IC50 [1] [µM] | further results |
| --- | --- | --- |
| O[C@@H](CC/C=C/c1ccccc1)CCc1ccccc1 | 4.13 | – |
| O=C(/C=C/C=C/c1ccccc1)CCc1ccccc1 | 6.1 | – |
| O=C(/C=C(O)\C=C\c1ccccc1)CCc1ccccc1 | 4.67 | – |
| O[C@@H](CCc1ccccc1)C[C@H](O)/C=C/c1ccccc1 | 29.8 | – |
| CC(C)=CCC/C(C)=C/CC/C(C)=C/CO [FARNESOL] | 81.4 | – |
| O=C(CCc1ccccc1)C[C@@H]1C[C@@H](c2ccccc2)c2c(cc(/C=C/c3ccccc3)oc2=O)O1 [KATSUMADAIN A] | 1.05 | IC50 [2]: 0.00073 µM; IC50 [3]: 0.00059 µM; IC50 [4]: 0.00111 µM; IC50 [5]: 0.00164 µM; IC50 [6]: 11.8 µM; CC50 [7]: 66.9 µM |

— ChEMBL document CHEMBL1154750 (J Med Chem, 2010)
